Measurements collected from several papers.
Lines come from different studies, so protocols differ. pIC50: −log10 of the molar value.
Target: Acetylcholinesterase (ACHE, Homo sapiens, UniProt P22303)
Observed: enzyme activity
Action: inhibitor

Compound	technique	pIC50
CCOc1cccc(NC(=O)CSc2nnc(COc3ccc4ccccc4c3)n2-c2ccccc2)c1	Ellman	5.94
O=c1cc(CSc2ccc(N=Cc3cccc(F)c3)cc2)occ1O	Ellman	4.58
COc1cc(-c2nc3ccccc3s2)cc2c1OCC(=O)N2CC(=O)N[C@@H](CC(C)C)C(=O)O	Ellman	< 3.58
O=C(CSc1nnc(COc2ccc3ccccc3c2)n1-c1ccccc1)Nc1ccccc1	Ellman	5.73
CC[C@H](C)[C@@H](NC(=O)COc1c(NC(C)=O)cc(-c2nc3ccccc3s2)cc1OC)C(=O)O	Ellman	< 3.58
CC(C)c1cc2c(c(O)c1O)[C@@]1(C(=O)O)CCCC(C)(C)[C@@H]1CC2	–	9.11
CCc1cccc(C)c1NC(=O)CSc1nnc(COc2ccc3ccccc3c2)n1-c1ccccc1	Ellman	5.85
O=c1cc(CSc2ccc(N=Cc3ccc(Br)cc3)cc2)occ1O	Ellman	6.24
CC(C)c1cc2c(c(O)c1O)[C@@]13CCCC(C)(C)[C@@H]1[C@@H](O)[C@@H]2OC3=O	–	9.01
COc1cc(-c2nc3ccccc3s2)cc2c1OCC(=O)N2CC(=O)N[C@H](C(=O)O)C(C)C	Ellman	< 3.56
Cc1ccc(NC(=O)CSc2nnc(COc3ccc4ccccc4c3)n2-c2ccccc2)c(C)c1	Ellman	6.16
O=c1cc(CSc2ccc(N=Cc3cccc(Cl)c3)cc2)occ1O	Ellman	4.88
COc1cc(-c2nc3ccccc3s2)cc2c1OCC(=O)N2CC(=O)NCC(=O)O	Ellman	< 3.52
O=c1cc(CSc2ccc(N=Cc3ccc(O)cc3)cc2)occ1O	Ellman	5.30
COc1cc(-c2nc3ccccc3s2)cc(NC(C)=O)c1OCC(=O)N[C@@H](C)C(=O)O	Ellman	< 3.54
